Results pooled from the literature.
Compare with care: the assays were run in different laboratories.
SLC10A2: Ileal sodium/bile acid cotransporter (SLC10A2, Homo sapiens, UniProt Q12908)
AHR: Aryl hydrocarbon receptor (AHR, Homo sapiens, UniProt P35869)

Compound	target	effect on	mode	technique	pH	quantity	result
NS(=O)(=O)c1cc2c(cc1Cl)N=CNS2(=O)=O	SLC10A2	transporter uptake	inhibitor			Ki	1220 µM
COC(=O)c1cccc(C(=O)c2c[nH]c3c2ccc2ccccc23)n1	AHR	reporter gene	agonist	luciferase		EC50	0.015 µM
CC[C@H](C)C(=O)O[C@H]1C[C@H](O)C=C2C=C[C@H](C)[C@H](CC[C@@H](O)C[C@@H](O)CC(=O)O)[C@H]21	SLC10A2	transporter uptake	inhibitor			Ki	1360 µM
CSCC[C@H](NC(=O)[C@@H](NC(=O)[C@@H](N)Cc1ccc(O)cc1)C(C)C)C(=O)NCC(=O)N[C@@H](Cc1c[nH]cn1)C(=O)N[C@@H](Cc1ccccc1)C(=O)N[C@@H](CCCNC(=N)N)C(=O)N[C@@H](Cc1c[nH]c2ccccc12)C(=O)N[C@@H](CC(=O)O)C(=O)O	Melanocortin receptor 5 (MC5R, Homo sapiens, UniProt P33032)	reporter gene	agonist			EC50	4.46 µM
N=C(N)c1ccc(CN)cc1	Coagulation factor X (F10, Homo sapiens, UniProt P00742)	binding		BLI		Kd	1700 µM
O=C(CCCCCCNC(=O)c1cnc(N(c2ccccc2)c2ccccc2)nc1)NO	Polyamine deacetylase HDAC10 (HDAC10, Homo sapiens, UniProt Q969S8)	cell-free assay				Kd	0.456 µM
COC(=O)c1cccc(C(=O)c2c[nH]c3c4c(ccc23)CCC4)n1	AHR	reporter gene	agonist	luciferase		EC50	0.031 µM
CCOC(=O)C1=C(C)NC(C)=C(C(=O)OC)C1c1cccc([N+](=O)[O-])c1 (stereo not drawn)	SLC10A2	transporter uptake	inhibitor			Ki	34.1 µM
CC(C)c1cc(C2CCCN2C(=O)c2cc(-c3ccc4c(c3)OCO4)on2)no1 (stereo not drawn)	Cannabinoid receptor 2 (CNR2, Homo sapiens, UniProt P34972)	cAMP	agonist	TR-FRET		EC50	0.01 µM
O=C(N[C@H]1COC(=O)[C@@H](NC(=O)c2cccc(O)c2O)COC(=O)[C@@H](NC(=O)c2cccc(O)c2O)COC1=O)c1cccc(O)c1O	Neutrophil gelatinase-associated lipocalin (LCN2, Homo sapiens, UniProt P80188, C107S)	binding		fluorescence	pH 5.5	Kd	0.0055 µM
CN(C)C(=O)c1cccc(C(=O)c2c[nH]c3ccccc23)n1	AHR	reporter gene	agonist	luciferase		EC50	0.351 µM
COCCOC(=O)C1=C(C)NC(C)=C(C(=O)OC/C=C/c2ccccc2)C1c1cccc([N+](=O)[O-])c1 (stereo not drawn)	SLC10A2	transporter uptake	inhibitor			Ki	45.2 µM
O=C(c1cccc(Cl)n1)c1c[nH]c2ccccc12	AHR	reporter gene	agonist	luciferase		EC50	0.178 µM
C=CCSCC1Nc2cc(Cl)c(S(N)(=O)=O)cc2S(=O)(=O)N1 (stereo not drawn)	SLC10A2	transporter uptake	inhibitor			Ki	391 µM
Cc1cnc(-c2ccc(-c3ccc(NC(=O)Nc4c(F)cc(F)cc4F)cc3F)c3c2C(=O)NC3)[nH]1	Epithelial discoidin domain-containing receptor 1 (DDR1, Homo sapiens, UniProt Q08345)	binding		competition with immobilised ligand		Kd	0.0021 µM
